Data set [1] is described as follows: Partition coefficient of the compound, log P. The following applies: octanol/water. Format: physicochemical. The procedure, abridged:
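Experimental 1-octanol/water partition coefficient.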

The target in data set [2] is GABA-A receptor; anion channel (Rattus norvegicus) (UniProt O09028+P15431+P18506+P18508+P19969+P20236+P23574+P23576+P28471+P28473+P30191+P62813+P63079+P63138+Q91ZM7+Q9ES14). Nature of the data set: Inhibition of Wistar rat benzodiazepine receptor at 2 uM. Format: protein-complex assay.
For data set [3], the system named is Mus musculus. The experiment in a line: Anxiolytic activity in NMRI BR mice after ip administration by PTZ test. Format: functional. The procedure, abridged:
(§1)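 Male mice (NMRI BR at elbion, three per dose; CF-1 at NIH, up to five) given compound or vehicle i.p. at 30, 100, 300 mg/kg, 30 min and 4 h pretreatment. PTZ 85 mg/kg s.c. into neck, then 30 min observation for first generalized clonic seizure with loss of righting reflex.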

The subject of data set [4] is Mus musculus. The experiment in a line: Neurotoxicological activity in NMRI BR mice after ip administration by rotarod test. Format: functional. The procedure, abridged:
(§2)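 Male mice (CF-1 at NIH; NMRI BR at elbion), trained beforehand, dosed i.p. Motor impairment was defined as failure to stay on a rod (6 rpm, 0.9 cm diameter) for 1 min in at least one of three trials. The same animals were tested at several times (≥3 doses, n = 8/group). TD50 at peak time by probit analysis.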
For orientation: Falling from the rotarod earlier than controls is read as motor impairment.

The target in data set [5] is GABA-A receptor; anion channel. Nature of the data set: Binding affinity to Wistar rat benzodiazepine receptor. It is filed as protein-complex assay. The procedure, abridged:
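Rat (male Wistar, 180-200 g) whole-brain membranes without cerebellum in 0.05 M Tris/HCl pH 7.7. Bound ligand separated on filters and counted by scintillation. IC50 from 6-10 concentrations, Ki by Cheng-Prusoff, at least four repeats averaged.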

The test system of data set [6] is Rattus norvegicus. Nature of the data set: Anxiolytic activity in rat after oral administration by PTZ test. Format: functional. A digest of the protocol:
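Rats dosed orally. PTZ 70 mg/kg given s.c., then 30 min observation for first generalized clonic seizure with loss of righting reflex. Protection was measured at several pretreatment times (n = 3-4), and the peak time was used for the dose-response.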

In data set [7] the test system is Rattus norvegicus. Nature of the data set: Anxiolytic activity in rat after oral administration by vogel conflict test. The following applies: read-out: MED. Format: functional. A digest of the protocol: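 Modified Vogel conflict test in rats after oral dosing. Water-deprived 24 h, trained to drink 5.0% glucose for 5 min, deprived a further 24 h. The 210 s test session had 30 s unpunished drinking, then 180 s with mild shock on touching the drinking tube. Punished and unpunished licks counted. Minimal effective dose reported.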

The subject of data set [8] is Rattus norvegicus. The experiment in a line: Neurotoxicological activity in rat after oral administration by rotarod test. Format: functional. The procedure, abridged:
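Trained male rats dosed orally. Motor impairment was defined as failure to stay on a rod (8 rpm, 6 cm diameter) for 1 min in at least one of three trials. The same animals were tested at several time points (≥3 dose groups, n = 8/group). TD50 at time of peak neurotoxicity by probit analysis.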

For data set [9], the system named is Cynomolgus monkey. The experiment in a line: Plasma concentration in cynomolgus monkey at 5 mg/kg, po. It is filed as ADME, organism-based, Macaca fascicularis. Details: dose 5 mg/kg, route oral. The following applies: in vivo.
The test system of data set [10] is Mus musculus. Nature of the data set: Anxiolytic activity in CF1 mice after ip administration by PTZ test. Format: functional. A digest of the protocol:
as §1

In data set [11] the test system is Mus musculus. The experiment in a line: Neurotoxicological activity in CF1 mice after ip administration by rotarod test. It is filed as functional. The procedure, abridged: as §2
Data set [12] has as its system Cynomolgus monkey. The experiment in a line: Plasma concentration in cynomolgus monkey at 30 mg/kg, po. Format: ADME, organism-based, Macaca fascicularis. Details: dose 30 mg/kg, route oral. The following applies: in vivo.

`O=C1N=C(N2CCOCC2)CN1c1cccc(Cl)c1` displayed a log partition coefficient (logP) in data set [1] of 1.3. For the same compound, the inhibition in data set [2] was below 20%. In the data set on Mus musculus [3], this compound returned an ED50 above 300 mg/kg. The compound further returned a TD50 in the data set on Mus musculus [4] above 300 mg/kg.

For the compound `O=C1C=C(N2CCOCC2)CN1c1ccc(F)c(Cl)c1`, in data set [1], the logP was 2.2. In data set [5], this compound had a Ki of 2.05 µM. The compound further yielded an ED50 with Mus musculus [3] of 22.3 mg/kg. Also, the TD50 with Mus musculus [4] is below 100 mg/kg.

Compound `O=C1N=C(N2CCOCC2)CN1Cc1c(Cl)cccc1Cl` yielded a logP in data set [1] of 1.3. Further, the ED50 in the data set on Mus musculus [3] was above 300 mg/kg. Besides, the TD50 in the data set on Mus musculus [4] was above 300 mg/kg.

For the compound `Clc1ccc(-n2cnc(-c3ccccc3)c2)cc1`, the logP in [1] was 3.7. Further, the Ki in data set [5] amounted to 3.29 µM. Also, the ED50 in the data set with Mus musculus [3] is above 300 mg/kg. The compound further had a TD50 in the data set with Mus musculus [4] above 300 mg/kg.

The compound `O=C1C2C=Nc3ccccc3C2=NN1c1ccc(Cl)cc1` (stereo unspecified) [CGS-9896] showed a Ki in data set [5] of 0.0024 µM. Also, the ED50 in the data set on Mus musculus [3] worked out at 1.36 mg/kg; in the data set with Rattus norvegicus [6] it was 2.7 mg/kg. In addition, the TD50 in the data set on Mus musculus [4] is 302 mg/kg; in the data set with Rattus norvegicus [8], above 500 mg/kg. The minimal effective dose in the data set on Rattus norvegicus [7] was 0.3 mg/kg. Also, in the data set with Cynomolgus monkey [9], the concentration was 0.027 µM.

In [1], `O=C1N=C(N2CCOCC2)CN1c1ccc(Cl)c(Cl)c1` had a logP of 1.9. The same compound came in with an inhibition in data set [2] below 20%. In the data set with Mus musculus [3], the ED50 was above 300 mg/kg. In addition, the TD50 with Mus musculus [4] is above 300 mg/kg.

For `CN1CCN(C2=NC(=O)N(c3ccc(Cl)cc3)C2)CC1`, the logP in [1] was 2.2. The compound further displayed an inhibition in [2] below 20%. The ED50 in the data set on Mus musculus [3] was above 300 mg/kg. Further, in the data set on Mus musculus [4], the TD50 is above 100 mg/kg.

For the compound `O=C1N=C(N2CCOCC2)CN1c1ccc(Cl)cc1` [IMEPITOIN], it took a dose of 17.2 mg/kg to reach the 50% effect level in the data set with Mus musculus [10] (ED50). Also, the TD50 came out at 176 mg/kg with Mus musculus [11], 75.6 mg/kg in the data set with Mus musculus [4] and 998 mg/kg with Rattus norvegicus [8]. The logP in data set [1] was 1.5. In data set [5], this compound gave a Ki of 4.35 µM. In the data set with Rattus norvegicus [7], the minimal effective dose came out at 3 mg/kg. Moreover, the concentration with Cynomolgus monkey [12] was 39 µM.

In data set [1], `Clc1ccc(-c2noc(N3CCOCC3)n2)cc1` came in with a logP of 3.1. The compound further returned a Ki in data set [5] of 26.1 µM. The ED50 with Mus musculus [3] is above 300 mg/kg. The same compound gave a TD50 in the data set with Mus musculus [4] above 300 mg/kg.

`O=c1oc(-c2ccccc2)nn1-c1ccc(Cl)cc1`: the logP in [1] came to 2.6. For the same compound, the inhibition in [2] was below 20%. Further, in the data set with Mus musculus [3], the ED50 was above 300 mg/kg. Moreover, the TD50 in the data set with Mus musculus [4] is above 300 mg/kg.

As to `O=C1N=C(N2CCOCC2)CN1Cc1ccccc1Cl`, the log partition coefficient (logP) in [1] was found to be 1. In the data set with Mus musculus [3], this compound came in with an ED50 above 300 mg/kg. Also, the TD50 in the data set on Mus musculus [4] is above 300 mg/kg.

Regarding `O=C1N=C(N2CCOCC2)CN1c1ccc(F)cc1`, the ED50 with Mus musculus [10] turned out to be 35 mg/kg; in the data set on Rattus norvegicus [6], 34.1 mg/kg. For the same compound, the TD50 with Mus musculus [11] is above 500 mg/kg; in the data set with Rattus norvegicus [8] it was above 60 mg/kg. In data set [2], this compound returned an inhibition below 20%.

In data set [1], `CC(c1ccccc1)N1CC(N2CCOCC2)=NC1=O` (stereo unspecified) displayed a logP of 0.8. This compound also displayed an ED50 with Mus musculus [3] above 300 mg/kg. In addition, the TD50 with Mus musculus [4] is above 100 mg/kg.

With `O=C1C=C(N2CCOCC2)C(=O)N1c1ccc(Cl)cc1`, the logP in [1] was 2.3. The compound also returned a Ki in [5] of 8.88 µM. This compound showed an ED50 with Mus musculus [3] of 120 mg/kg. The same compound yielded a TD50 with Mus musculus [4] above 300 mg/kg.

For `O=C1C=C(N2CCCC2)C(=O)N1c1ccc(Cl)cc1`, the logP in [1] amounted to 3. In data set [5], this compound showed a Ki of 3.26 µM. This compound also returned an ED50 with Mus musculus [3] above 300 mg/kg. Also, the TD50 with Mus musculus [4] was above 300 mg/kg.

As to `CN1C(=O)CN=C(c2ccccc2)c2cc(Cl)ccc21` [DIAZEPAM], the ED50 in the data set with Mus musculus [3] stood at 0.4 mg/kg; with Rattus norvegicus [6], 6.3 mg/kg. The TD50 in the data set with Mus musculus [4] amounted to 2 mg/kg; in the data set with Rattus norvegicus [8], 13 mg/kg. For the same compound, the minimal effective dose with Rattus norvegicus [7] turned out to be 1 mg/kg.

In data set [1], `Clc1ccc(-c2cnn(-c3ccccn3)c2)cc1` yielded a logP of 4.3. Besides, the ED50 in the data set on Mus musculus [3] is above 300 mg/kg. The compound also showed a TD50 in the data set with Mus musculus [4] above 300 mg/kg.

In the case of `Cc1cccc(N2CC(N3CCOCC3)=CC2=O)c1`, the logP in data set [1] turned out to be 1.5. The compound further showed a Ki in data set [5] of 4.45 µM. The compound further registered an ED50 in the data set on Mus musculus [3] of 62.3 mg/kg. In the data set on Mus musculus [4], this compound displayed a TD50 below 100 mg/kg.

`Cc1ccc(N2CC(N3CCOCC3)=CC2=O)cc1` registered a logP in data set [1] of 1.4. Moreover, in [5], the affinity corresponds to a Ki of 0.344 µM. In the data set on Mus musculus [3], this compound returned an ED50 of 89.3 mg/kg. The compound further returned a TD50 in the data set on Mus musculus [4] of 100 mg/kg.

The logP is a log measure of how a compound divides between an organic and an aqueous phase. As usually defined, the inhibition is how much of the control response was suppressed. For orientation: ED50 means the dose that gives a 50% effect, or the effect in half of the subjects. Usually TD50 stands for the 50% point of the dose-response relation for the toxic effect studied. By Ki is commonly meant the dissociation constant of the complex between target and ligand, obtained from inhibition or displacement.

The values are drawn from ChEMBL document CHEMBL1138158, “Synthesis, pharmacology, and structure-activity relationships of novel imidazolones and pyrrolones as modulators of GABAA receptors” (J Med Chem, 2006).
